Assays:
[1] = test system: Western equine encephalitis virus; experiment: Antiviral activity against Western equine encephalomyelitis virus infected in human BE(2)-C cells assessed as inhibition of viral RNA replication after 18 to 20 hrs by luciferase reporter gene assay; type: functional, cell-based
[2] = target: MDR1 (ABCB1, P-glycoprotein) (Homo sapiens, UniProt P08183); experiment: Inhibition of human MDR1 expressed in MDCK2 cells assessed as increase of rhodamine 123 uptake at 30 uM up to 240 mins relative to control; type: ADME, cell-based, MDCK-II; details: MDCK2 cells expressing human MDR1, probe rhodamine 123
MDR1 (ABCB1, P-glycoprotein), sequence (P08183 whole entry): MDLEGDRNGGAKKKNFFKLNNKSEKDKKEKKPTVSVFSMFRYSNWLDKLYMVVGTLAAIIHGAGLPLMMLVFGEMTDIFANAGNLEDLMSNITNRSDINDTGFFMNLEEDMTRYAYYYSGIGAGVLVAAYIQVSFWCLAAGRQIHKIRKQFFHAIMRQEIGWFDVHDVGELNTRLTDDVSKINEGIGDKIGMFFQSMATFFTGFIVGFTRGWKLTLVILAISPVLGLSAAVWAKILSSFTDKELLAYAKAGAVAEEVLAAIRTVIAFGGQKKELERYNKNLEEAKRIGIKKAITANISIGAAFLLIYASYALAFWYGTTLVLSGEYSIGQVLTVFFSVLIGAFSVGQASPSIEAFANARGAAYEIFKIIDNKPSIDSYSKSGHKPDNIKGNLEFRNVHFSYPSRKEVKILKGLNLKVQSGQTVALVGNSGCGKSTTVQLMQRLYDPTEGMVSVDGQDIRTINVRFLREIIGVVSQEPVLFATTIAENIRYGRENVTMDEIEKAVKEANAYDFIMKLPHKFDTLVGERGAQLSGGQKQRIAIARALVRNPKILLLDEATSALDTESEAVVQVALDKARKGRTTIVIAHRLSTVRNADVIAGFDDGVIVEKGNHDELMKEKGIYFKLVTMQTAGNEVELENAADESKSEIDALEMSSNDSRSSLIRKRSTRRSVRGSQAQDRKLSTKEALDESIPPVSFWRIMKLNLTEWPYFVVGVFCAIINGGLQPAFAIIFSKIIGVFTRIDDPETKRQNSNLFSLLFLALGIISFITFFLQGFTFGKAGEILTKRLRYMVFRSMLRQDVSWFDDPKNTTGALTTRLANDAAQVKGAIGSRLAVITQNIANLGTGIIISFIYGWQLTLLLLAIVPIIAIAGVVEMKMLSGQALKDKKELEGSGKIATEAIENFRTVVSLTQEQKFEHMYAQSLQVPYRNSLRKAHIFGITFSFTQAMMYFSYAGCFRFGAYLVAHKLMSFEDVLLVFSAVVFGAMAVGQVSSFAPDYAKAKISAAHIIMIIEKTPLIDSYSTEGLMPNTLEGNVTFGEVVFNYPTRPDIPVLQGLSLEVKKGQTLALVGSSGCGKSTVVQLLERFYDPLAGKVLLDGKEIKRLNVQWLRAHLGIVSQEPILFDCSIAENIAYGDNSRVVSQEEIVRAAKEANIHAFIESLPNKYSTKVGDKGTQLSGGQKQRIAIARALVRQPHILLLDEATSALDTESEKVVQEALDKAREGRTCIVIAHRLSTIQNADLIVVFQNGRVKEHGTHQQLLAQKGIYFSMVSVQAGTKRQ
Procedure, shortened: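 Confluent MDR1-MDCKII cells (human Pgp-transfected) given fresh DMEM with 10 μM rhodamine 123, plus vehicle, tariquidar (5 μM) or compound (30 μM). Uptake at 37°C from 1 to 240 min, stopped by ice-cold PBS washes. Fluorescence read at ex 525/em 560-640 nm. Result expressed as % of same-day tariquidar effect, (Cav−Cveh)*100/(Ctar−Cveh). Triplicates on ≥3 occasions.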

[3] = Kinetic solubility of the compound; type: physicochemical
[4] = Cytotoxicity against human BE(2)-C cells after 18 to 20 hrs by MTT assay; type: cell-based
[5] = Cytotoxicity against human BE(2)-C cells assessed as cell viability at 25 uM after 24 hrs by MTT assay relative to control; type: cell-based; details: read-out: Activity
Fort Morgan virus = experiment: Antiviral activity against Fort Morgan virus infected in human BE(2)-C cells assessed as reduction of viral titer at 25 uM after 24 hrs by plaque reduction assay (reference value: 47.1 +/- 10.5 x 10^6 pfu/ml); type: functional
[6] = Half life in Balb-C mouse liver microsomes; type: ADME, Microsome
Procedure, shortened: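 Compound incubated with Balb-C mouse liver microsomes, and half-life determined for oxidative metabolism. Values are means of ≥2 independent incubations.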

[7] = test system: Western equine encephalitis virus; experiment: Antiviral activity against Western equine encephalomyelitis virus infected in human BE(2)-C cells assessed as reduction of viral titer at 25 uM after 24 hrs by plaque reduction assay (reference value: 25.7 +/- 5.2 x 10^6 pfu/ml); type: functional

| Structure (SMILES) | IC50 [1] | inhibition at 4 h, 30 µM [2] | CC50 ([4]; BE(2)-C cells) | CC50 ([4]; be(2)-c) | other results |
| --- | --- | --- | --- | --- | --- |
| O=C(NCc1ccco1)C1CCN(C(=O)c2cc3sccc3n2Cc2ccc(F)cc2)CC1 | 23.7 µM | – | – | – | – |
| O=C(NCc1ccncc1)C1CCN(C(=O)c2cc3ccccc3n2Cc2ccc(Cl)cc2)CC1 | 6.8 µM | 25.9% | > 100 µM | – | Kinetic_solubility [3]: 31 µM |
| O=C(NCc1cccnc1)C1CCN(C(=O)c2cc3ccccc3n2Cc2ccc(Cl)cc2)CC1 | 11.4 µM | – | – | – | – |
| O=C(NCCc1ccncc1)C1CCN(C(=O)NCCc2ccc(Cl)cc2)CC1 | 40.9 µM | – | > 100 µM | – | Kinetic_solubility [3]: 250 µM |
| Cn1c(C(=O)N2CCC(C(=O)NCCc3ccncc3)CC2)cc2ccccc21 | > 50 µM | – | > 50 µM | – | – |
| O=C(NCCc1ccncc1)C1CCN(C(=O)c2cc3ccccc3n2Cc2ccccc2)CC1 | 1.6 µM | 11.7% | – | 45.6 µM | viability at 24 h, 25 µM [5]: 79.4%; Activity (Fort Morgan virus): 6.8 ×10⁶ PFU/ml; Kinetic_solubility [3]: 31 µM; t1/2 [6]: 77.9 min |
| O=C(NCCc1ccncc1)C1CCN(C(=O)c2cc3ccc(F)cc3n2Cc2ccc(Cl)cc2)CC1 | 0.6 µM | 30.8% | – | 43.1 µM | viability at 24 h, 25 µM [5]: 69.2%; Activity (Fort Morgan virus): 1.6 ×10⁶ PFU/ml |
| O=C(NCCc1ccncc1)C1CCN(C(=O)c2cc3cc(F)ccc3n2Cc2ccc(Cl)cc2)CC1 | 0.9 µM | 42.6% | – | 52.5 µM | Kinetic_solubility [3]: 31 µM |
| O=C(NCCc1ccncc1)C1CCN(C(=O)c2cc3ccncc3n2Cc2ccc(Cl)cc2)CC1 | 4.4 µM | 1.2% | – | 77.1 µM | viability at 24 h, 25 µM [5]: 66.1%; Activity (Fort Morgan virus): 69.4 ×10⁶ PFU/ml; Kinetic_solubility [3]: 125 µM; t1/2 [6]: 9.1 min |
| O=C(NCCc1ccncc1)C1CCN(C(=O)c2cc(F)cn2Cc2ccc(Cl)cc2)CC1 | 0.9 µM | – | – | 8 µM | Kinetic_solubility [3]: 125 µM |
| CC(C)c1ccc(CCNC(=O)C2CCN(C(=O)c3cc4ccccc4n3Cc3ccc(Cl)cc3)CC2)cc1 | 10.8 µM | – | – | 27.2 µM | – |
| O=C(c1cc2ccccc2n1Cc1ccc(Cl)cc1)N1CCC(C(=O)N2CCC[C@H]2CO)CC1 | 30.6 µM | – | – | 98.9 µM | – |
| CN(C)C(=O)C1CCN(C(=O)c2cc3ccccc3n2Cc2ccc(Cl)cc2)CC1 | 10.5 µM | 23.2% | > 100 µM | – | Kinetic_solubility [3]: 62 µM |
| O=C(c1cc2ccccc2n1Cc1ccc(Cl)cc1)N1CCC(C(=O)N2CCCC2)CC1 | 22.2 µM | – | – | 65.6 µM | – |
| O=C(c1cc2ccccc2n1Cc1ccc(Cl)cc1)N1CCC(C(=O)N2CCOCC2)CC1 | 12.8 µM | – | > 100 µM | – | – |
| CN(Cc1ccccc1)C(=O)C1CCN(C(=O)c2cc3ccccc3n2Cc2ccc(Cl)cc2)CC1 | 16.9 µM | – | – | 87 µM | – |
| CN(Cc1ccccc1)C(=O)C1CCN(C(=O)c2cc3ccccc3n2Cc2ccc([N+](=O)[O-])cc2)CC1 | 61.3 µM | – | > 100 µM | – | – |
| CN(Cc1ccccc1)C(=O)C1CCN(C(=O)c2cc3ccccc3n2Cc2ccc(C#N)cc2)CC1 | 95.9 µM | – | > 100 µM | – | – |
| COc1ccc(Cn2c(C(=O)N3CCC(C(=O)N(C)Cc4ccccc4)CC3)cc3ccccc32)cc1 | 16.5 µM | – | – | 99.2 µM | – |
| CC(=O)n1c(C(=O)N2CCC(C(=O)N(C)Cc3ccccc3)CC2)cc2ccccc21 | > 50 µM | – | > 50 µM | – | – |
| COCCn1c(C(=O)N2CCC(C(=O)N(C)Cc3ccccc3)CC2)cc2ccccc21 | > 50 µM | – | > 50 µM | – | – |
| CC(C)Cn1c(C(=O)N2CCC(C(=O)N(C)Cc3ccccc3)CC2)cc2ccccc21 | 27.9 µM | – | – | 58.2 µM | – |
| CN(Cc1ccccc1)C(=O)C1CCN(C(=O)c2cc3ccccc3n2Cc2ccccc2)CC1 | 17 µM | – | – | 64.8 µM | – |
| CN(Cc1ccccc1)C(=O)C1CCN(C(=O)c2cc3ccccc3n2Cc2ccncc2)CC1 | 24.2 µM | – | – | 80.3 µM | – |

| Structure (SMILES) | IC50 [1] | inhibition at 4 h, 30 µM [2] | CC50 ([4]; BE(2)-C cells) | CC50 ([4]; be(2)-c) | other results |
| --- | --- | --- | --- | --- | --- |
| CN(Cc1ccccc1)C(=O)C1CCN(C(=O)c2cc3ccccc3n2Cc2ccc(C(F)(F)F)cc2)CC1 | 35.1 µM | – | – | 90.3 µM | – |
| O=C(NCCc1ccncc1)C1CCN(C(=O)c2nccn2Cc2ccc(Cl)cc2)CC1 | > 50 µM | 0.13% | > 50 µM | – | solubility kinetic ([3]; read-out: Kinetic_solubility): > 500 µM |
| O=C(NCCc1ccncc1)C1CCN(C(=O)c2nc3ccccc3n2Cc2ccc(Cl)cc2)CC1 | 4.1 µM | 6.9% | – | 74.6 µM | viability at 24 h, 25 µM [5]: 69.7%; Activity (Fort Morgan virus): 16.4 ×10⁶ PFU/ml; Kinetic_solubility [3]: 63 µM; t1/2 [6]: 43 min |
| O=C(NCc1ccccc1)C1CCN(C(=O)c2cc3ccccc3n2Cc2ccc(Cl)cc2)CC1 | 15.6 µM | – | – | – | – |
| C[C@@H](NC(=O)C1CCN(C(=O)c2cc3ccccc3n2Cc2ccc(Cl)cc2)CC1)c1ccncc1 | 0.6 µM | 35.9% | – | 92.3 µM | viability at 24 h, 25 µM [5]: 65.5%; Activity (Fort Morgan virus): 6.4 ×10⁶ PFU/ml; t1/2 [6]: 23.4 min |
| CN1CCN(C(=O)C2CCN(C(=O)c3cc4ccccc4n3Cc3ccc(Cl)cc3)CC2)CC1 | 31.4 µM | – | – | 75.6 µM | – |
| CN1CCC(CNC(=O)C2CCN(C(=O)c3cc4ccccc4n3Cc3ccc(Cl)cc3)CC2)CC1 | > 50 µM | – | > 50 µM | – | – |
| Cn1ccc(CNC(=O)C2CCN(C(=O)c3cc4ccccc4n3Cc3ccc(Cl)cc3)CC2)n1 | 76.9 µM | – | > 100 µM | – | – |
| Cn1cnc(CNC(=O)C2CCN(C(=O)c3cc4ccccc4n3Cc3ccc(Cl)cc3)CC2)c1 | > 50 µM | – | > 50 µM | – | – |
| O=C(NCCc1cccnc1)C1CCN(C(=O)c2cc3ccccc3n2Cc2ccc(Cl)cc2)CC1 | 5.3 µM | 30.1% | – | 39.4 µM | – |
| O=C(NCCc1ccccn1)C1CCN(C(=O)c2cc3ccccc3n2Cc2ccc(Cl)cc2)CC1 | 22.4 µM | 21.9% | – | 86.2 µM | – |
| O=C(NCCCc1ccncc1)C1CCN(C(=O)c2cc3ccccc3n2Cc2ccc(Cl)cc2)CC1 | 31.9 µM | 35.2% | – | 71.5 µM | Kinetic_solubility [3]: 16 µM |
| CC(CNC(=O)C1CCN(C(=O)c2cc3ccccc3n2Cc2ccc(Cl)cc2)CC1)c1ccncc1 (centres undefined) | 1.7 µM | 25.4% | – | 98.2 µM | viability at 24 h, 25 µM [5]: 74%; Activity (Fort Morgan virus): 13.3 ×10⁶ PFU/ml |
| CC(C)(Cc1ccncc1)NC(=O)C1CCN(C(=O)c2cc3ccccc3n2Cc2ccc(Cl)cc2)CC1 | 19.3 µM | – | 43.6 µM | – | – |
| CN(CCc1ccncc1)C(=O)C1CCN(C(=O)c2cc3ccccc3n2Cc2ccc(Cl)cc2)CC1 | 1.6 µM | 72% | – | 47.9 µM | – |
| O=C(NCC1COc2cnccc21)C1CCN(C(=O)c2cc3ccccc3n2Cc2ccc(Cl)cc2)CC1 (centres undefined) | 3.6 µM | 47% | – | 75.8 µM | – |
| O=C(NCCn1ccnc1)C1CCN(C(=O)c2cc3ccccc3n2Cc2ccc(Cl)cc2)CC1 | 4.9 µM | 15.1% | – | 99.6 µM | viability at 24 h, 25 µM [5]: 70.3%; Activity (Fort Morgan virus): 15.8 ×10⁶ PFU/ml; Kinetic_solubility [3]: 31 µM; t1/2 [6]: 14.3 min |
| COc1cccc(CCNC(=O)C2CCN(C(=O)c3cc4ccccc4n3Cc3ccc(Cl)cc3)CC2)c1 | 11.1 µM | – | > 100 µM | – | – |
| O=C(NCCc1ccc(F)cc1)C1CCN(C(=O)c2cc3ccccc3n2Cc2ccc(Cl)cc2)CC1 | 21.4 µM | – | – | 18.6 µM | – |
| COc1ccc(CCNC(=O)C2CCN(C(=O)c3cc4ccccc4n3Cc3ccc(Cl)cc3)CC2)cc1 | 15.5 µM | – | – | 11.3 µM | – |
| O=C(NCCc1ccc(Cl)cc1)C1CCN(C(=O)c2cc3ccccc3n2Cc2ccc(Cl)cc2)CC1 | 8.1 µM | – | – | 40.4 µM | – |
| CC(NC(=O)C1CCN(C(=O)c2cc3ccccc3n2Cc2ccc(Cl)cc2)CC1)c1ccncc1 (racemic) | 2.4 µM | 43.1% | – | 90.1 µM | viability at 24 h, 25 µM [5]: 63.2%; Activity (Fort Morgan virus): 3.7 ×10⁶ PFU/ml; Kinetic_solubility [3]: 31 µM; Activity [7]: 0.7 ×10⁶ PFU/ml |
| NC(=O)c1ncn([C@@H]2O[C@H](CO)[C@@H](O)[C@H]2O)n1 [RIBAVIRIN] | 16 µM | – | – | – | viability at 24 h, 25 µM [5]: 32.6%; Activity (Fort Morgan virus): 53.5 ×10⁶ PFU/ml; Activity [7]: 9.3 ×10⁶ PFU/ml |

— ChEMBL document CHEMBL3085701, “Optimization of novel indole-2-carboxamide inhibitors of neurotropic alphavirus replication” (J Med Chem, 2013)
